Test results as given in article PMC9037209 (Journal of Enzyme Inhibition and Medicinal Chemistry, 2022).
≈ marks a conversion by molar mass, not a printed value. Where “and” joins values, the source holds several entries; their conditions need not be identical. Identical values can stand only once. Entries after “also recorded” stand apart in the source; their conditions may differ. Like-named read-outs stand apart in the source and are kept apart here. Marks after values point to notes of the source that are not given here.

Experiments:
H. pylori strain 26695 [1] = assay: Minimal inhibitory concentration; format: cell-based, Helicobacter pylori
Procedure, shortened: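 Strain ATCC 26695 revived from glycerol stock on BHI agar with 10% FBS and 1% selective supplement. Twofold compound dilutions (DMSO or water stocks) mixed 1:1 with inoculated double-strength BHI (20% FBS, 2% supplement; ~0.05 OD600, 4×10^4 CFU/mL final). Shaken at 120 rpm, 37 °C, microaerophilic; OD600 read at 0, 4, 8 and 24 h. Viability checked with Christensen's urea broth (4 h, aerobic, 37 °C). MIC taken at ≥90% inhibition; triplicates, kanamycin and DMSO controls.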

[2] = target: PNP from Helicobacter pylori strain 26695 (HpPNP) (Helicobacter pylori, UniProt P56463); assay: Inhibition of H. pylori PNP, direct spectrophotometric phosphorolysis assay; format: biochemical; conditions: m7Guo variable substrate, 50 mM phosphate; for inhibition model describing the data: model chosen by F test / AIC; for alpha = Kiu/Kic: mixed inhibition model, 25 °C, pH 7.0
[3] = Solubility: concentration of dissolved inhibitor in filtered supernatants; format: physicochemical; conditions: for maximal tested concentration of the fully dissolved compound: in the cell culture experiment, filtered supernatant; for solubility: water, kinetic from dmso stock
Procedure, shortened: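 DMSO stocks (10 mM) diluted with water to the planned concentrations. Precipitate removed with sterile 0.22 µm syringe filters. Dissolved concentration in the filtrate measured by UV absorbance: ε261 10,900 M−1 cm−1 for the 6-benzyloxy analogue, ε299 18,000 M−1 cm−1 for 6-benzylthio analogues.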

H. pylori strain 26695 [4] = conditions: cited from earlier work
H. pylori PNP = conditions: read-out: inhibition constant; competitive vs. nucleoside substrate; cited from earlier work
H. pylori 26695 strain = assay: Checkerboard assay of 6BnS-2Cl-Pu with metronidazole; format: cell-based, Helicobacter pylori; conditions: single agent, concentration giving about 90% inhibition or more
Procedure, shortened: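 Sub-MIC checkerboard against strain 26695 with metronidazole (range chosen from the EUCAST MIC). Test-compound gradient 3.0–10.0. Single agents added at 2× and combinations at 4× each, with inoculated double-strength BHI (~0.05 OD600, 4×10^4 CFU/mL final). Shaken at 120 rpm, 37 °C, microaerophilic. […] FICI = MICA/MICa + MICB/MICb.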

[5] = Helicobacter pylori, 26695, 24 h

Chain of PNP from Helicobacter pylori strain 26695 (HpPNP) (P56463 whole entry): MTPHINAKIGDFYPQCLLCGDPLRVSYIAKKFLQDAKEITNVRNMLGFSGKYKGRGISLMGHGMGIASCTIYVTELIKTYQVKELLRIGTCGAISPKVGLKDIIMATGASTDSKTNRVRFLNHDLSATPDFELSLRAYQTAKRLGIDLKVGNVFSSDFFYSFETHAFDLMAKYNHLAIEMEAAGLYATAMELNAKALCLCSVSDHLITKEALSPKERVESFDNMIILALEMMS

| Compound | MIC (H. pylori strain 26695 [1]; [5]) | inhibition model describing the data [2] | alpha = Kiu/Kic [2] | solubility [3] | also measured |
| --- | --- | --- | --- | --- | --- |
| Clc1nc(SCc2ccccc2)c2[nH]cnc2n1 [6BnS-2Cl-Pu, 6-benzylthio-2-chloropurine] | 69 µg/mL and 250 µM | probably a mixed type | 0.16 ± 0.15 | 11.1 µg/mL and 40 µM | H. pylori 26695 cell culture growth inhibition (H. pylori strain 26695 [1]; solution prepared as 0.25 mM but partially precipitated): full inhibition; also recorded: Complete growth inhibition; maximal tested concentration of the fully dissolved compound [3]: 0.040 mM |
| Clc1nc(OCc2ccccc2)c2[nH]cnc2n1 [6BnO-2Cl-Pu, 6-benzyloxy-2-chloropurine] | – | mixed inhibition model | 0.25 ± 0.12 | 25 µg/mL and 95 µM | maximal tested concentration of the fully dissolved compound [3]: 0.095 mM |
| NC[C@H]1O[C@H](O[C@H]2[C@H](O)[C@@H](O[C@H]3O[C@H](CO)[C@@H](O)[C@H](N)[C@H]3O)[C@H](N)C[C@@H]2N)[C@H](O)[C@@H](O)[C@@H]1O [kanamycin, Kanamycin] | – | – | – | – | MIC (H. pylori strain 26695 [4]): 0.5–64^f µg mL^−1; MIC (H. pylori strain 26695 [4]; converted from literature value): 1.1 to 132 µM; % of H. pylori cell culture inhibition (H. pylori strain 26695 [1]; 25 µg/mL (52 µM), positive control, not the maximal solubility): 92–96% |
| Nc1ncnc2c([C@@H]3O[C@H](CO)[C@@H](O)[C@H]3O)[nH]nc12 [Formycin A] | – | – | – | – | Ki (H. pylori PNP): 14 ± 1.7 µM |
| c1ccc(CSc2ncnc3nc[nH]c23)cc1 [6BnS-Pu, 6-benzylthiopurine] | 48 µg/mL and 200 µM | non-competitive | 1.07 ± 0.27 | 21 µg/mL and 85 µM | H. pylori 26695 strain growth inhibition (H. pylori strain 26695 [1]; prepared as 200 µM but partially precipitated): completely inhibited |
| Clc1nc(Cl)c2[nH]cnc2n1 [2,6-diCl-Pu, 2,6-dichloropurine] | 2500 µM (≈ 473 µg/mL) | non-competitive | 1.17 ± 0.44 | 236 µg/mL and 1250 µM | MIC (H. pylori strain 26695 [1]; Helicobacter pylori, 26695): 2500 µM (≈ 473 µg/mL); solubility in water ([3]; 10 mM stock in milli-Q water and 2-fold dilutions, no precipitate): good solubility in water; also recorded: well soluble in water |
| Cc1ncc([N+](=O)[O-])n1CCO [metronidazole] | – | – | – | – | MIC (H. pylori strain 26695 [4]; EUCAST): 8^f µg mL^−1; MIC (H. pylori strain 26695 [4]; converted from EUCAST value): 47 µM (≈ 8.04 µg/mL); MIC taken for FICI calculation (H. pylori 26695 strain): 2 µg/mL |
